Results reported in ChEMBL document CHEMBL1152541, “Staurosporine tethered peptide ligands that target cAMP-dependent protein kinase (PKA): optimization and selectivity profiling” (Bioorg Med Chem, 2009).
Values belong to the compound of their own block, whether it stands above or below them. *1 amine or outer side, *2 acyl side, *3 side chain or, on linkers, in order; H or OH if unused. Where a SMILES comes first, the peptide text is derived from it. Bridges are numbered along the chain shown (N, C = ends). [ ]: non-standard residue; d: D form. The star is where a group is joined. Staurosporine = CO[C@@H]1[C@H](N(C)*)C[C@H]2O[C@]1(C)n1c3ccccc3c3c4c(c5c6ccccc6n2c5c31)C(=O)NC4; Suc = O=C(CCC(=O)[*:2])[*:1]; Dap = NC[C@H](N)C(=O)O; βAla = NCCC(=O)O

How the values were obtained:
[1] = target: Tyrosine-protein kinase JAK2 (Homo sapiens) (UniProt O60674); experiment: Binding affinity to human JAK2 kinase domain 2 at 500 nM by cell-based competition binding assay relative to control in presence of DTT
Method in brief: (§1)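 Competition binding screen (Ambit) across a panel of 90 kinases, scoring test ligand displacement of each kinase's binding relative to control. The screen ran under reducing conditions with 7.5 mM DTT.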

[2] = target: Mitogen-activated protein kinase kinase kinase 4 (Homo sapiens) (UniProt Q9Y6R4); experiment: Binding affinity to human MAP3K4 at 500 nM by cell-based competition binding assay relative to control in presence of DTT; method in brief: as §1
[3] = target: RAC-alpha serine/threonine-protein kinase (Homo sapiens) (UniProt P31749); experiment: Binding affinity to human AKT1 at 500 nM by cell-based competition binding assay relative to control in presence of DTT
Method in brief: (§2)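 Kinase binding profiling ran on a commercial (Ambit) competitive binding screen against a panel of 90 kinases. The screen used reducing conditions with 7.5 mM DTT. To withstand the DTT, the bivalent ligand was tested as its amide isostere, with the disulfide replaced. A staurosporine derivative carrying a 3 β-alanine linker was run as the reference compound.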

[4] = target: Mitogen-activated protein kinase 8 (Homo sapiens) (UniProt P45983); experiment: Binding affinity to human JNK1 at 500 nM by cell-based competition binding assay relative to control in presence of DTT; method in brief: as §1
[5] = target: Glycogen synthase kinase-3 beta (Homo sapiens) (UniProt P49841); experiment: Ratio of compound to staurosporine binding affinity to human GSK3-beta in presence of DTT
[6] = target: Cyclin-dependent kinase 9 (Homo sapiens) (UniProt P50750); experiment: Binding affinity to human CDK9 at 200 nM by cell-based competition binding assay relative to control in presence of DTT
Method in brief: (§3)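 Commercial (Ambit) competitive kinase-binding panel of 90 kinases measured the binding profile. Run under reducing conditions of 7.5 mM DTT. Binding is expressed relative to control.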

[7] = target: Ephrin type-A receptor 2 (Homo sapiens) (UniProt P29317); experiment: Binding affinity to human EPHA2 at 200 nM by cell-based competition binding assay relative to control in presence of DTT; method in brief: as §3
[8] = target: RAC-alpha serine/threonine-protein kinase (Homo sapiens) (UniProt P31749); experiment: Binding affinity to human AKT1 at 200 nM by cell-based competition binding assay relative to control in presence of DTT; method in brief: as §2
[9] = target: T1, 3-phosphoinositide-dependent protein kinase 1 (Homo sapiens) (UniProt O15530); experiment: Binding affinity to human PDPK1 at 200 nM by cell-based competition binding assay relative to control in presence of DTT
T1 sequence (whole entry): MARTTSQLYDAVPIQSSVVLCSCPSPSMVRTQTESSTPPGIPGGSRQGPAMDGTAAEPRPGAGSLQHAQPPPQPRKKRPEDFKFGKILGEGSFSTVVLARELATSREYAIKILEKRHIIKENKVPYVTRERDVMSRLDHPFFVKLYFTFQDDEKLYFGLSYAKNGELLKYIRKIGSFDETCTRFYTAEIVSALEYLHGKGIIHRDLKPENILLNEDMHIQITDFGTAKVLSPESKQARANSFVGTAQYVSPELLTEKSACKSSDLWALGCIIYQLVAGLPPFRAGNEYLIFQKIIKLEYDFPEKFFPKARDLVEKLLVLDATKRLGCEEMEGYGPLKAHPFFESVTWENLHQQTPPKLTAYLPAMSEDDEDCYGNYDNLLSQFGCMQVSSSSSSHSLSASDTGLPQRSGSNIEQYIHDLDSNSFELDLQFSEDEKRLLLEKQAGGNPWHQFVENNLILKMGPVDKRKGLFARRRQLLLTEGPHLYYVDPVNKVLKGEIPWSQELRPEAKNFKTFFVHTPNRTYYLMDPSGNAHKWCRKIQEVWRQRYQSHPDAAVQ

[10] = target: RAF proto-oncogene serine/threonine-protein kinase (Homo sapiens) (UniProt P04049); experiment: Binding affinity to human RAF1 at 50 nM by cell-based competition binding assay relative to control in presence of DTT
[11] = target: T2, Tyrosine-protein kinase JAK3 (Homo sapiens) (UniProt P52333); experiment: Binding affinity to human JAK3 kinase domain 2 at 50 nM by cell-based competition binding assay relative to control in presence of DTT; method in brief: as §1
T2 sequence (whole entry): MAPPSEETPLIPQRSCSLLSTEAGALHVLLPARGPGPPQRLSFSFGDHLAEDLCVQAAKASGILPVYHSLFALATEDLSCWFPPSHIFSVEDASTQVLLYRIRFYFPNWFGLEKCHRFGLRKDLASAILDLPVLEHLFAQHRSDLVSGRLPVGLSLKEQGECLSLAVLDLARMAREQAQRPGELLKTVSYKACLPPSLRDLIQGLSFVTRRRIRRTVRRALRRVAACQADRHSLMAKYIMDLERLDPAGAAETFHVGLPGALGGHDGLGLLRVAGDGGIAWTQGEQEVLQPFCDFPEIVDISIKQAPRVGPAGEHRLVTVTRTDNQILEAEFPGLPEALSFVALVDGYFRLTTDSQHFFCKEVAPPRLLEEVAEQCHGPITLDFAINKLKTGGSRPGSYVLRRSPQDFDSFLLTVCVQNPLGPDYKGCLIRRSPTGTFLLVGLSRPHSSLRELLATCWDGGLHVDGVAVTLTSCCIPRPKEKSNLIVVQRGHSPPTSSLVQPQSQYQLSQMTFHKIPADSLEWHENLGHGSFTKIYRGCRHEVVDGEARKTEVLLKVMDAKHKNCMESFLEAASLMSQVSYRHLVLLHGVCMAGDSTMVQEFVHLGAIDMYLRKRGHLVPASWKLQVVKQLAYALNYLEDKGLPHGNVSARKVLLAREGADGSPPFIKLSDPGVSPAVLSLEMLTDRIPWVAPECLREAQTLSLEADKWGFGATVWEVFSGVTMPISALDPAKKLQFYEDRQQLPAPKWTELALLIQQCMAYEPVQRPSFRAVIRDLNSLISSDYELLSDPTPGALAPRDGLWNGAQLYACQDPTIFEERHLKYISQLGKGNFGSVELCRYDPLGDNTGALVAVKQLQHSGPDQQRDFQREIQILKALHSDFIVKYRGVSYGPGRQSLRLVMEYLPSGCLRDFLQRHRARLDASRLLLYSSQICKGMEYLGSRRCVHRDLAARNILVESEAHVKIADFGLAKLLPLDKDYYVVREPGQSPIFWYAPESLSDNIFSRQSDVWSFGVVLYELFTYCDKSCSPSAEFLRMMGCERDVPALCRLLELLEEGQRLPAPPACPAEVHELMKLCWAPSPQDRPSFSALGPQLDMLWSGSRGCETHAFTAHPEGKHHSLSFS

[12] = target: Ribosomal protein S6 kinase alpha-3 (Homo sapiens) (UniProt P51812); experiment: Binding affinity to human RPS6KA3 kinase domain 1 at 50 nM by cell-based competition binding assay relative to control in presence of DTT
[13] = target: Ephrin type-A receptor 2 (Homo sapiens) (UniProt P29317); experiment: Binding affinity to human EPHA2 at 50 nM by cell-based competition binding assay relative to control in presence of DTT; method in brief: as §3
[14] = target: ALK tyrosine kinase receptor (Homo sapiens) (UniProt Q9UM73); experiment: Binding affinity to human ALK at 50 nM by cell-based competition binding assay relative to control in presence of DTT; method in brief: as §2

Ephrin type-A receptor 2 (Homo sapiens), sequence (P29317 whole entry): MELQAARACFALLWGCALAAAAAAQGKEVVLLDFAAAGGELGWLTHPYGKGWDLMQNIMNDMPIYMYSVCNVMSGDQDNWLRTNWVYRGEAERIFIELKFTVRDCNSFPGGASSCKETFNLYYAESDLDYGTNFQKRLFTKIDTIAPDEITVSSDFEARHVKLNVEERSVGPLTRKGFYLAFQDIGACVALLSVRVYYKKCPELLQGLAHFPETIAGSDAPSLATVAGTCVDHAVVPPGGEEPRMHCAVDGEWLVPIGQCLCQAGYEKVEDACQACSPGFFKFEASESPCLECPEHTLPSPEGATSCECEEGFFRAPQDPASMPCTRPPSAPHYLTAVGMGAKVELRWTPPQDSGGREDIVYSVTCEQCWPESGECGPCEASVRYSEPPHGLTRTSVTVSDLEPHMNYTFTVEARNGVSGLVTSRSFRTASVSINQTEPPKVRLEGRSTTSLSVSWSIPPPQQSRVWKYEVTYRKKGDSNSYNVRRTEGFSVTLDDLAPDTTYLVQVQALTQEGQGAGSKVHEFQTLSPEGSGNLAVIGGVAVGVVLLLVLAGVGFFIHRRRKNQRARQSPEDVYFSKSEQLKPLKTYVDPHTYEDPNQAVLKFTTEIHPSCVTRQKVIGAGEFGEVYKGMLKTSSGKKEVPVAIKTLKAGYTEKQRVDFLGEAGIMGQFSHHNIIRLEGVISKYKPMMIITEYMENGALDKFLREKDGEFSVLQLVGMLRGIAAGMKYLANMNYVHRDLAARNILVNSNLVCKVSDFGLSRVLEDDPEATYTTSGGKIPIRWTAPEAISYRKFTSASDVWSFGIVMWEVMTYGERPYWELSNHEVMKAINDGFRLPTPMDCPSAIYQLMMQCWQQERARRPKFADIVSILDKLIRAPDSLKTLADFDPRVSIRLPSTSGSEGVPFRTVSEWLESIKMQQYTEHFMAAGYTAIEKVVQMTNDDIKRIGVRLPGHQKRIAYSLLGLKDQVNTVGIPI
RAC-alpha serine/threonine-protein kinase (Homo sapiens), sequence (P31749 whole entry): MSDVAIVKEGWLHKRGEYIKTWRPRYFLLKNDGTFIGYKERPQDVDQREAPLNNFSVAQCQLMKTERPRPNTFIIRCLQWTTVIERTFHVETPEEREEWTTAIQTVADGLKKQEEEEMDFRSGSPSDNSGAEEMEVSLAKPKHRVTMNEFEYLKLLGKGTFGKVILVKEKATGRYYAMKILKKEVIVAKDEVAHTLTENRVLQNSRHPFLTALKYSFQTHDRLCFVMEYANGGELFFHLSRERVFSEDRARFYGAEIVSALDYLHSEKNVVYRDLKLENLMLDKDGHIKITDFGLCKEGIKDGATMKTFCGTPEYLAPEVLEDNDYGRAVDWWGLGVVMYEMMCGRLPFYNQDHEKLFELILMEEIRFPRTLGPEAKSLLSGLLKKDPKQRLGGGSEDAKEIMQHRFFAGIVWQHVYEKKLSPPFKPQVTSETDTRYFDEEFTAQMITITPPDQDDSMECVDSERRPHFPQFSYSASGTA
Mitogen-activated protein kinase 8 (Homo sapiens), sequence (P45983 whole entry): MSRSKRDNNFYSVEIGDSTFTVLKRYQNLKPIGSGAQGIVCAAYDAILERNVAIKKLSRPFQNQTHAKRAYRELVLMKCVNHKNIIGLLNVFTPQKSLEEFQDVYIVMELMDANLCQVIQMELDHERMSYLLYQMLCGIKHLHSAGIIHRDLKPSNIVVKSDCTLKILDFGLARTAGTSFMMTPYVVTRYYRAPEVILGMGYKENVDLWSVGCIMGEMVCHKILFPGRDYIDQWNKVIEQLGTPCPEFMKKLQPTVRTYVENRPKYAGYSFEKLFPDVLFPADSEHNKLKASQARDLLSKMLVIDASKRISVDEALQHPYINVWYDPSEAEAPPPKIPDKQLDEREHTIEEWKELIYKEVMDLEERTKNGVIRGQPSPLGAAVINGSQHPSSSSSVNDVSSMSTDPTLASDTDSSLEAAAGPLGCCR
Glycogen synthase kinase-3 beta (Homo sapiens), sequence (P49841 whole entry, looked up): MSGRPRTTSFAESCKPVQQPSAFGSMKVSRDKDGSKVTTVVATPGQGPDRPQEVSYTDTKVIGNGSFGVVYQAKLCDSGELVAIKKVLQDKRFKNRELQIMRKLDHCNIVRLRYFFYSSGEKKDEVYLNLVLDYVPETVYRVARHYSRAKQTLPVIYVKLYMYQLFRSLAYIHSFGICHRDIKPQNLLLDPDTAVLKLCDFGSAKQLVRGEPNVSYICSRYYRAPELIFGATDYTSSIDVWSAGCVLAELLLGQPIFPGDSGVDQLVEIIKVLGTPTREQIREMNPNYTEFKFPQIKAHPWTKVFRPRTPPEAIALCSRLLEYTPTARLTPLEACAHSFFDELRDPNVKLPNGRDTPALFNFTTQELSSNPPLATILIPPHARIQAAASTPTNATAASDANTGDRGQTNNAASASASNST
Cyclin-dependent kinase 9 (Homo sapiens), sequence (P50750 whole entry): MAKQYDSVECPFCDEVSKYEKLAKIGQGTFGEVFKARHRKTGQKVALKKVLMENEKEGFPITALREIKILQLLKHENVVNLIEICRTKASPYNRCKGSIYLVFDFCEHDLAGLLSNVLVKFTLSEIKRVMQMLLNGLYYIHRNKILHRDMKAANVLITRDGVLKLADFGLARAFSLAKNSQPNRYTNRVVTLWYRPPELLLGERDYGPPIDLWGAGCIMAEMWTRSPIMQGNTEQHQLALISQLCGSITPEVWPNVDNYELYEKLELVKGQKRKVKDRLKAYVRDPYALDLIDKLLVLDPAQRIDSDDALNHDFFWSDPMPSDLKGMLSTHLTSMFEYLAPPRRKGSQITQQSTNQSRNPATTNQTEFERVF
Mitogen-activated protein kinase kinase kinase 4 (Homo sapiens), sequence (Q9Y6R4 whole entry): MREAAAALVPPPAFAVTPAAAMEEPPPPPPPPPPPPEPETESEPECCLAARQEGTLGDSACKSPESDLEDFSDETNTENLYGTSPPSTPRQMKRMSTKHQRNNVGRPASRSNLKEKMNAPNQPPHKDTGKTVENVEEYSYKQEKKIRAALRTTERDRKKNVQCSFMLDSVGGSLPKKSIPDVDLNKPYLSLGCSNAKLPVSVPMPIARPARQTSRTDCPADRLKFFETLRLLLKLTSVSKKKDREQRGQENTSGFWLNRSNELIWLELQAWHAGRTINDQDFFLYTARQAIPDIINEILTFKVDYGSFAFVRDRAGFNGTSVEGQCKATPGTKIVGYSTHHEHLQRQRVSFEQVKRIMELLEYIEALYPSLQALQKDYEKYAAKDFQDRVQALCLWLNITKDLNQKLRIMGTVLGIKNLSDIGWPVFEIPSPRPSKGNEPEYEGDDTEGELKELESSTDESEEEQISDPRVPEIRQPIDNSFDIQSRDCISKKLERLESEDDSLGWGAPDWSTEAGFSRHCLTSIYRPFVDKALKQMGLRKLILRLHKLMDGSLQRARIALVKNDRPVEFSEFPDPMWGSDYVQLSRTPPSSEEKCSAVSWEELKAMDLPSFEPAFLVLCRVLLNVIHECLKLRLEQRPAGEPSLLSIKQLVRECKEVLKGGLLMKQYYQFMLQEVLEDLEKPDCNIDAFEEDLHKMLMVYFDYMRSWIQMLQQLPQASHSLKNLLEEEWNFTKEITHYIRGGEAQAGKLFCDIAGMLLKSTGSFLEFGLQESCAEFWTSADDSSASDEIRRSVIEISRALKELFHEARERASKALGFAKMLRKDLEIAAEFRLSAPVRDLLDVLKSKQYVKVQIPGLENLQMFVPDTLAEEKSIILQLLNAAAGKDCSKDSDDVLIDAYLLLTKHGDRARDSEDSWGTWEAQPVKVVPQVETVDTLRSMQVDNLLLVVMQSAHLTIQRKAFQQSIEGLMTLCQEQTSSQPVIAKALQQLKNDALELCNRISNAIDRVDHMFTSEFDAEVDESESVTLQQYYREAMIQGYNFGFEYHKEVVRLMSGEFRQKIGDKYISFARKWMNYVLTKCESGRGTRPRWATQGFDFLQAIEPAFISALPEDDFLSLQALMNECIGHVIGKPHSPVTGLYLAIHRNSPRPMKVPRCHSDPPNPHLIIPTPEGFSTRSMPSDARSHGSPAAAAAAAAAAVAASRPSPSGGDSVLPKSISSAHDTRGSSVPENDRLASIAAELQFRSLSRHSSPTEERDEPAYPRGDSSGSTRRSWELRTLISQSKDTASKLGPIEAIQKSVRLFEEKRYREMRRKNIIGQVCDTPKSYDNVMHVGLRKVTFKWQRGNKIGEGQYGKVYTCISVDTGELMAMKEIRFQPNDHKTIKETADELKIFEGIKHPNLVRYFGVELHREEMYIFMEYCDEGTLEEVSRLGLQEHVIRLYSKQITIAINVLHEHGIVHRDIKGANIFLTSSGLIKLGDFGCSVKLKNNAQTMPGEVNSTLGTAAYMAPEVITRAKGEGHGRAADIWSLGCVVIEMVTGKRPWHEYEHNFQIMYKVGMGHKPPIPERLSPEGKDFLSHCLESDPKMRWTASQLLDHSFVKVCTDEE
RAF proto-oncogene serine/threonine-protein kinase (Homo sapiens), sequence (P04049 whole entry, the tested form may be a part): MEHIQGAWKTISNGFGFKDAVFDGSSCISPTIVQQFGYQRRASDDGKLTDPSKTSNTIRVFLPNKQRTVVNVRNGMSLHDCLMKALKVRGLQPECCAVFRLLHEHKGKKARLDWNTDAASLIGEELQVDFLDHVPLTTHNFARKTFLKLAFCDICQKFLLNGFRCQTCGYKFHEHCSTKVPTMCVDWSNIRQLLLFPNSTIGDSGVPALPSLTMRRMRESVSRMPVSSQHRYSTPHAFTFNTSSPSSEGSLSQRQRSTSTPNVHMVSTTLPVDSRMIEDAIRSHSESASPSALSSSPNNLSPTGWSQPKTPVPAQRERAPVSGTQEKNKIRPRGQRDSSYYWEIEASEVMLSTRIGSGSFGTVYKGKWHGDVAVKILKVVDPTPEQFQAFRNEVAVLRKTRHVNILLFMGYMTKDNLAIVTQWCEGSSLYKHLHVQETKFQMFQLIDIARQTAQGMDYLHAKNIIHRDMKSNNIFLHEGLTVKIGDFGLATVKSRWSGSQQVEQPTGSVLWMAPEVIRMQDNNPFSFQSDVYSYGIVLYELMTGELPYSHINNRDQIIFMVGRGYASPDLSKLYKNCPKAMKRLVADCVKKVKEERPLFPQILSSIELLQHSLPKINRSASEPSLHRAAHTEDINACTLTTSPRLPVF

- Activity [1]: 2.4%
- Activity [2]: 95%
- Activity [3]: 100%
- Activity [4]: 52%
- Selectivity ratio [5]: 7
SMILES: CO[C@@H]1[C@H](N(C)C(=O)CCC(=O)NCCC(=O)NCCC(=O)NCCC(N)=O)C[C@H]2O[C@]1(C)n1c3ccccc3c3c4c(c5c6ccccc6n2c5c31)C(=O)NC4

- Activity [6]: 100%
- Activity [7]: 100%
- Activity [8]: 100%
- Activity [9]: 16%
SMILES: CO[C@@H]1[C@H](N(C)C(=O)CCC(=O)NCCC(=O)NCCC(=O)NCCC(=O)NCCC(=O)NCCC(=O)NCCC(=O)NCCC(=O)N[C@H]2CSSC[C@@H](C(=O)NCC(N)=O)NC(=O)CNC(=O)[C@H](Cc3ccccc3)NC(=O)[C@H](C(C)C)NC(=O)[C@H](CCCNC(=N)N)NC(=O)[C@H](Cc3ccccc3)NC(=O)[C@H](C(C)C)NC2=O)C[C@H]2O[C@]1(C)n1c3ccccc3c3c4c(c5c6ccccc6n2c5c31)C(=O)NC4 ({Staurosporine-Suc-βAla-βAla-βAla-βAla-βAla-βAla-βAla}-CVFRVFGCG-NH2; disulfide 1-8)

- Activity [10]: 100%
- Activity [11]: 16%
- Activity [12]: 100%
- Activity [13]: 99%
- Activity [14]: 92%
SMILES: CO[C@@H]1[C@H](N(C)C(=O)CCC(=O)NCCC(=O)NCCC(=O)NCCC(=O)NCCC(=O)NCCC(=O)NCCC(=O)NCCC(=O)N[C@H]2CNC(=O)C[C@@H](C(N)=O)NC(=O)CNC(=O)[C@H](Cc3ccccc3)NC(=O)[C@H](C(C)C)NC(=O)[C@H](CCCNC(=N)N)NC(=O)[C@H](Cc3ccccc3)NC(=O)[C@H](C(C)C)NC2=O)C[C@H]2O[C@]1(C)n1c3ccccc3c3c4c(c5c6ccccc6n2c5c31)C(=O)NC4 ({Staurosporine-Suc-βAla-βAla-βAla-βAla-βAla-βAla-βAla}-[Dap]VFRVFGD-NH2; lactam 1-8)
